This note sets out measurements from ChEMBL document CHEMBL1151811, “Isolation, structure elucidation, and biological activity of virgineone from Lachnum Wirgineum using the genome-wide Candida albicans fitness test” (2009).

The subject of test [1] is Candida albicans. The experiment in a line: Antifungal activity against Candida albicans MY1055 infected in DBA/2 mouse assessed as mouse mortality at 50 mg/kg, ip twice daily measured after 4 days postinfection. The class given is functional. The note with it: route intraperitoneal. The procedure, abridged: (§1)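 Mice infected iv via lateral tail vein with C. albicans MY1055 at 2.51 × 10⁴ cfu/mouse. Five DBA/2 mice per group, dosed ip twice daily; compound formulated in 5% DMSO in sterile distilled water. Mortality and general health observed for 4 days after challenge.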

Another test relates to Pichia kudriavzevii. The test is described as follows: Antifungal activity against Candida krusei ATCC 6258 after 20 hrs. The class given is functional. To be noted: ATCC 6258, 20 h. The method in brief:
(§2)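 Broth MIC. Cells inoculated at 10⁵ cfu/mL in growth medium with 2-fold serial dilutions of compound. Incubated 20 h at 37 °C. MIC taken as minimum inhibitory concentration. For line 2 the medium held 50% mouse serum.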

Another test deals with Clavispora lusitaniae. The experiment in a line: Antifungal activity against Candida lusitaniae MY1396 after 20 hrs. The test is classed as functional. The note with it: MY1396, 20 h. The method in brief:
(§3)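 Broth MIC with cells seeded at 10⁵ cfu/mL and exposed to 2-fold serial compound dilutions in growth medium, 37 °C for 20 h. MIC taken as the minimum inhibitory concentration.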

The test system of test [2] is Aspergillus fumigatus. The experiment in a line: Antifungal activity against Aspergillus fumigatus MF5568 after 20 hrs. The class given is functional. To be noted: MF5568, 20 h. The procedure, abridged: as §3
In another test the test system is Staphylococcus aureus. The test is described as follows: […] activity against Staphylococcus aureus MB2865. The class given is functional.
Test [3] deals with Candida albicans. The test is described as follows: Antifungal activity against Candida albicans MY1055 in presence of 50% mouse serum after 20 hrs. The test is classed as functional. The note with it: MY1055, 20 h. The method in brief: as §2
Test [4] concerns Trichophyton mentagrophytes. The experiment in a line: Antifungal activity against Trichophyton mentagrophytes MF7004 after 20 hrs. The test is classed as functional. To be noted: MF7004, 20 h. The procedure, abridged: as §3
The subject of test [5] is Candida albicans. The test is described as follows: Antifungal activity against Candida albicans MY1055 after 20 hrs. The class given is functional. The note with it: MY1055, 20 h. The method in brief: as §2
The subject of the next test is Nakaseomyces glabratus. The experiment in a line: Antifungal activity against Candida glabrata MY1381 after 20 hrs. The test is classed as functional. To be noted: MY1381, 20 h. The procedure, abridged: as §2
The test system of test [6] is Aspergillus fumigatus. The test is described as follows: Antifungal activity against Aspergillus fumigatus MF5568 in presence of 50% human serum after 20 hrs. The test is classed as functional. The note with it: MF5568, 20 h. The method in brief: as §3
The subject of another test is Candida parapsilosis. The experiment in a line: Antifungal activity against Candida parapsilosis ATCC 22019 after 20 hrs. The class given is functional. To be noted: Lodderomyces parapsilosis, ATCC 22019, 20 h. The method in brief: as §2
Test [7] has as its system Candida albicans. The experiment in a line: Antifungal activity against Candida albicans MY1055 infected in DBA/2 mouse assessed as mouse mortality at 100 mg/kg, ip twice daily measured after 4 days postinfection. The class given is functional. The note with it: route intraperitoneal. The procedure, abridged: as §1
The test system of test [8] is Candida albicans. The experiment in a line: Antifungal activity against Candida albicans MY1055 infected in DBA/2 mouse assessed as reduction in fugal CFU treated mouse twice daily measured after 4 days postinfection. The test is classed as functional, organism-based. The method in brief:
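DBA/2 mice (5 per group) were infected iv via lateral tail vein with 2.51 × 10⁴ cfu/mouse. They were dosed ip twice daily at 100 or 50 mg/kg in 5% DMSO/sterile water. On day 4, kidneys were homogenized in saline, diluted 10-fold serially, plated on SDA and incubated at 35 °C for 30–48 h. Cfu/g kidney were compared with sham-treated controls by paired two-tailed t-test.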

Structures are written as SMILES. In brackets after ≈: the same amount, converted by molar mass. Activity calls are given as the source filed them. No cut-off for these calls is given here. Bounds are passed on as bounds.

With `CC(CCCCCCCCC(=O)CCCCCCCCCC(O)CO[C@@H]1O[C@H](CO)[C@@H](O)[C@H](O)[C@@H]1O)C(=O)C1=C(O)C(Cc2ccc(O)cc2)NC1=O` (stereo partly drawn) [VIRGINEONE], the results for the Activity with Candida albicans [1] and in the test on Candida albicans [7] were 40% and 100%, respectively. The MIC in the test on Pichia kudriavzevii is 16 µg/mL (≈ 21.3 µM); in the test on Clavispora lusitaniae it was 4 µg/mL (≈ 5.33 µM); against Aspergillus fumigatus [2], 8 µg/mL (≈ 10.7 µM); against Staphylococcus aureus it was 16 µg/mL (≈ 21.3 µM); in the test on Candida albicans [3], over 32 µg/mL; in test [4], 8 µg/mL (≈ 10.7 µM). The MIC against Candida albicans [5] was 8 µg/mL (≈ 10.7 µM); against Nakaseomyces glabratus it was 8 µg/mL (≈ 10.7 µM); in the test with Aspergillus fumigatus [6] it was over 32 µg/mL; against Candida parapsilosis it was 8 µg/mL (≈ 10.7 µM). The outcome in the test with Candida albicans [8] was inactive.
For the compound `CC[C@H](C)C[C@H](C)CCCCCCCCC(=O)N[C@H]1C[C@@H](O)[C@@H](NCCN)NC(=O)[C@@H]2[C@@H](O)CCN2C(=O)[C@H]([C@H](O)CCN)NC(=O)[C@H]([C@H](O)[C@@H](O)c2ccc(O)cc2)NC(=O)[C@@H]2C[C@@H](O)CN2C(=O)[C@H]([C@@H](C)O)NC1=O` [CASPOFUNGIN], the MIC is 1 µg/mL (≈ 0.915 µM) in the test on Pichia kudriavzevii; under 0.03 µg/mL in the test on Clavispora lusitaniae; 32 µg/mL (≈ 29.3 µM) in the test with Aspergillus fumigatus [2]; over 32 µg/mL against Staphylococcus aureus; 0.25 µg/mL in the test on Candida albicans [3]; 32 µg/mL (≈ 29.3 µM) in [4]. Moreover, the MIC in the test on Candida albicans [5] was 0.5 µg/mL (≈ 0.457 µM); in the test with Nakaseomyces glabratus, 0.25 µg/mL (≈ 0.229 µM); in the test with Aspergillus fumigatus [6], 32 µg/mL; against Candida parapsilosis, 0.5 µg/mL (≈ 0.457 µM).
